# Bioassay records from PubChem.
# Most compounds without a hit are left out; they make up all but 4.6% or so of the library.
# PolyA inh = polyadenylation inhibitors in yeast reporter cells, primary screen, luminescence, S. cerevisiae; S. cerevisiae SKY197-pL101 polyadenylation reporter, beta-gal luminescence; efflux-impaired pdr1/pdr3 knockout yeast; score 100 = 6 SD above DMSO; activity score, % at 12 µM; 0.02% of 300,000 active; AID 1875, 2009;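 active = lowest replicate activity score at least 50, where 100 means six control SD above control mean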;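 note: yeast exposed to compound for 9 h at 30 °C; higher score means more reporter readthrough which indicates perturbed polyadenylation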
# ALR H2O2 inh = inhibitors of human ALR sulfhydryl oxidase, primary screen, biochemical, H2O2 detection, HRP-luminol luminescence, single point; FAD-linked sulfhydryl oxidase ALR (Homo sapiens), P55789; purified ALR, DTT oxidation; inhibition, % (test concentration not listed); 3.8% of 290,000 active; AID 485317, 2010;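 active = mean replicate inhibition above about 79%, with every replicate also reaching it, limit read from the data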
# NALP1 yeast inh = NALP1 inflammasome inhibitors in reconstituted yeast, colorimetric, S. cerevisiae, triplicate retest; S. cerevisiae NALP1/ASC/caspase-1 growth, X-gal OD620, 72 h; inhibition, % at 10 µM; 0.61% of 280,000 active; AID 2071, 2009; in the data active = inhibition mostly above about 24%, no sharp cut-off; inactive = mostly below about 32%
# Arr AP2 block = inhibitors of beta-arrestin/AP2 binding, primary screen, biochemical, GPCR trafficking, flow cytometry; AID 504490, 2011; FITC-arrestin peptide / GST-AP2 beads; AP2 beta2 appendage carries R879A mutation; inhibition, % at 10 µM; 0.31% of 340,000 active; beta-arrestin 1 C-terminal peptide binding to AP2 beta2-adaptin appendage (human);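 active = inhibition above a set limit, near 3 SD of compounds lacking own fluorescence, cut at about 54% in these data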
#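 Test system: GST-tagged AP2 beta2-adaptin appendage (R879A) on 4 µm glutathione beads; also added: fluorescein-tagged arrestin peptide at 50 nM final; timing: 12 min plus 1 h, RT; signal: flow cytometry, FL1 (488/535 nm); read-out: percent drop in bead-associated FITC signal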
# NLRP3 yeast inh = NALP3 inflammasome inhibitors in reconstituted yeast, primary screen, luminescence, uHTS; Yeast reconstituted NLRP3/ASC/caspase-1, beta-gal luminescence, 24 h; inhibition, % at 10 µM; 0.39% of 330,000 active;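 active = inhibition of 50% or more; inactive = inhibition below 50%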
# Pemphigus Ab inh = inhibitors of pemphigus antibody binding to DSG3, primary screen, biochemical, bead-based, flow cytometry, scFv-GFP; Desmoglein-3 (Homo sapiens), P32926; DSG3-coupled beads, scFv-anti-DSG3-GFP binding; active compounds read low; binding (percent of control), % at 10 µM; 0.48% of 310,000 active;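 active = binding more than 3 SD below its plate's average and above zero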;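 note: hits lower antibody fragment binding to DSG3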
# Hits are given with their value; – = inactive; ? = inconclusive; · = no result given.
SMILES,PolyA inh,ALR H2O2 inh,NALP1 yeast inh,Arr AP2 block,NLRP3 yeast inh,Pemphigus Ab inh
Cc1cc(C)n(C(=O)Cn2nc(C)c(Br)c2C)n1,–,–,–,–,–,–
COCC1CCN(Cc2cn[nH]c2-c2cc(OC)c(OC)c(OC)c2)CC1,–,–,–,–,–,–
O=C(CSc1nc2ccccc2s1)Nc1ccc2c(c1)oc1ccccc12,–,–,–,–,–,·
Cc1ccn2cc(-c3cccc([N+](=O)[O-])c3)nc2c1,·,91,–,–,–,–
CNC[C@H]1OCc2ccccc2-c2ccccc2C(=O)N([C@@H](C)CO)C[C@H]1C,·,·,·,·,·,–
O=C(CCc1ccccc1)NNC(=O)COc1ccc(Br)cc1,–,·,–,–,–,?
O=S(=O)(c1ccc(-c2csc(-c3cccnc3)n2)cc1)N1CCCC1,–,97,–,–,–,–
CC(OC(=O)C1CCN(S(=O)(=O)c2ccc(C(C)(C)C)cc2)CC1)C(=O)N(C)C1CCCCC1 (stereo not given),·,·,·,–,·,·
CC(=O)c1c(C)[nH]c(C(=O)NCc2ccc(Cl)cc2)c1C,·,·,·,·,·,87
O=[N+]([O-])c1cc(S(=O)(=O)C(F)(F)F)ccc1Sc1nc2ccccc2[nH]1,–,90.5,–,–,–,–
COc1ccc(C)cc1NC(=O)c1ccc2c(c1)C(=O)N(Cc1ccncc1)C2=O,·,–,·,–,–,–
Cc1ccc(S(=O)(=O)NC(=O)Nc2ccc(N(C)C)cc2)cc1,–,85.7,–,–,–,–
Clc1ccc(Nc2ccc(NCc3ccccc3)nn2)cc1,–,–,71.8,–,–,–
CCc1ccc(N2C(=O)c3sc4nnc(C)c(=O)n4c3C2=O)cc1,–,–,–,–,–,–
Oc1ccccc1Nc1nc(NCC2CCCO2)c2ccccc2n1 (stereo not given),–,98.8,–,–,–,–
C/C(=N\NC(=O)Cc1ccccc1)c1ccc(Cl)s1,–,–,–,–,–,–
CCCCN1CC(O)=C(c2nc(-c3ccc(Br)cc3)cs2)C1=N,–,–,–,–,–,–
CCN(CC)c1ccc(NC(=O)OC)cc1,–,91,–,–,–,–
CCOC(=O)CSc1cc(C)c(C#N)c2nc3ccccc3n12,–,99,–,–,–,–
COc1ccc(CC(=O)Nc2ccccc2N2CCCCC2)cc1OC,–,–,–,–,–,–
C=CCc1c(C)nc(SCc2nc3ccccc3c(=O)[nH]2)[nH]c1=O,–,–,–,–,–,–
Cc1ccc(S(=O)(=O)N(CC(=O)N2CCCCC2)c2cccc(C)c2)cc1,–,–,–,–,–,–
O=C(/C=C/c1cccc(Br)c1)c1ccc2c(c1)OCO2,–,–,–,–,–,–
CCc1nc(SCC(=O)c2ccccc2)c2ccccc2n1,–,99,–,–,–,–
Oc1ccccc1CNc1cnc2ccccc2c1,–,85.9,–,–,–,–
SMILES,PolyA inh,ALR H2O2 inh,NALP1 yeast inh,Arr AP2 block,NLRP3 yeast inh,Pemphigus Ab inh
Cc1nc2ncnn2c(N2CCCC(C(=O)Nc3ccc4c(c3)CCC4)C2)c1C (stereo not given),–,92,–,–,–,–
CNc1nc(-c2ccccc2)nnc1C(F)(F)F,–,–,·,–,–,–
Cc1cccc(N=Nc2cnc(N)s2)c1,–,99,–,–,–,–
S=c1[nH]c2cc(Cl)ccc2s1,–,98,–,–,–,–
COc1ccc(N2CCN(C3CCCN(C(=O)C4=C(C)OCCO4)C3)CC2)cc1 (stereo not given),–,–,–,–,–,·
COc1ccccc1C(=O)Nc1ccc2c(c1)n(C)c(=O)n2C,–,–,–,–,–,–
Cn1cnc2cc(NCc3ccccc3O)ccc21,–,87.0,–,–,–,–
CC(Oc1cccc(Cl)c1)C(=O)Nc1ccc(S(=O)(=O)N(C)C2CCN(C)CC2)cc1 (stereo not given),·,·,·,–,–,–
